We go through 5 compounds from article PMC11740227 (FASEB journal : official publication of the Federation of …, 2023).

Data set [1] deals with Molt4E6 cells. As to the kind of experiment: Cell death by trypan blue exclusion in Molt4E6 cells. The class given is cell-based, human. To be noted: for cell death: Molt4E6 cells, 24 h of treatment.
Data set [2] has as its system Molt4E6 cells. Description: Caspase activation by Western blot in Molt4E6 cells. To be noted: 6 h of treatment. The class given is cell-based, human. In general terms: In western blotting, separated proteins are transferred to a membrane and probed.
The format of data set [3] is in vitro ADME. To be noted: mouse.
Another data set deals with S1P levels in blood. As to the kind of experiment: Blood sphingolipid analysis by LC MS/MS after PF543 administration. Particulars: 10 mg/kg of body weight, 2 h after IP injection, vs vehicle. The class given is in vivo, mouse.
Data set [4] in a line: Pharmacokinetics of PF543 in wildtype mice, IP dosing. The class given is in vivo, mouse. Particulars: after IP administration in mice.
The test system of data set [5] is mouse Trp53KO thymic lymphoma cells. As to the kind of experiment: Proliferation, viability and cell death of cultured thymic lymphoma cells. The class given is cell-based.
Data set [6] concerns WT mice. To be noted: mouse, in vivo, ip, 10 mg/kg.
Data set [7] deals with Trp53KO thymic lymphoma. Description: Thymic lymphoma growth in Trp53KO mice by ultrasound imaging. The class given is in vivo, mouse. To be noted: 10 mg/kg BID IP for 10 days, compared to vehicle.
Data set [8] has as its system WT mice. As to the kind of experiment: Tolerability of IP dosing in the PK study. The class given is in vivo. To be noted: 100 mg/kg IP.
The test system of data set [9] is mouse Trp53KO thymic lymphoma cells. As to the kind of experiment: Sphingolipid levels in cultured cells by LC MS/MS. The class given is cell-based. To be noted: PF543 0.5 μM.
For data set [10], the system named is lymphocytes isolated from WT thymus. Description: Viability of WT lymphocytes. The class given is cell-based, mouse.
The test system of data set [11] is Trp53KO thymic lymphoma. Description: Cleaved caspase 3 immunohistochemistry of tumor tissue. The class given is in vivo, mouse. To be noted: Trp53KO mice, day 10 after treatment initiation, compared to vehicle. The method in brief:
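Male Trp53KO mice with ultrasound-detected thymic lymphoma (100–150 mm3) received vehicle or test compound, 10 mg/kg IP twice daily (suspension in 1% HPMC/PBS), and tumors were taken at day 10. Sections were stained overnight at 4°C with anti-cleaved caspase-3 (1:200), then biotinylated anti-rabbit, DAB/H2O2 and hematoxylin counterstain. Positive cells counted in ten 20× fields per sample, expressed per mm2; three mice per condition.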

The subject of a further data set is Jurkat cells. Description: Cell death by trypan blue exclusion in Jurkat cells with Bak knockdown. The class given is cell-based, human. To be noted: Jurkat sgRNA BakA and BakB vs control cells, 24 h of treatment.

For `CCCC[C@@H](C)[C@@H](OC(=O)C[C@@H](CC(=O)O)C(=O)O)[C@H](C[C@@H](C)C[C@H](O)CCCC[C@@H](O)C[C@H](O)[C@H](C)N)OC(=O)C[C@@H](CC(=O)O)C(=O)O` [FB1], the “protection from Sph-induced cell death” value in the data set with Molt4E6 cells [1] (FB1 25 μM pre-treatment 1 h, then 3 μM D-erythro-Sph, 24 h) was “did not protect”.

With `CCCCCCCCCCCCC/C=C/[C@H](O)[C@H](N)CO` [L-erythro-Sph], the caspase activation entry in the data set with Molt4E6 cells [2] was “did not induce cell death or caspase activation”. For the same compound, the cell death result in the data set on Molt4E6 cells [1] is recorded as “did not induce cell death”.

With `Cc1cc(CS(=O)(=O)c2ccccc2)cc(OCc2ccc(CN3CCC[C@@H]3CO)cc2)c1` [PF543], the plasma protein binding in data set [3] is 94 % bound. For the same compound, in the data set with S1P levels in blood, the “S1P levels in blood” value was “decreased”. In data set [4], the “half-life (T1/2)” value is ~ 4 h. In [5] (PF543 0.5 μM, low-serum medium, counted every day for 4 days, CCK-8 at day 2), the proliferation over time entry is “significantly decreased”. Besides, in data set [5] (Trp53KO thymic lymphoma cells treated with PF543), the cell death result was “resulted in cell death”. Moreover, the “survival of cells in culture” value in [5] (mouse Trp53KO lymphoma cells) was “reduced survival”. In the data set with WT mice [6], the “liver function (liver enzymes in blood)” value is recorded as “did not significantly impact”; the “number of total white cells and lymphocytes in blood” value was “no decrease”. Moreover, in the data set with Trp53KO thymic lymphoma [7], the “tumor growth (tumor size by ultrasound)” value is given as “significant inhibition”. In addition, in the data set on WT mice [8], the “tolerability of IP dosing” value is on record as “not tolerated”. Besides, in data set [9], the “Sph levels in cells” value is “significantly increased” and the “total Cer levels in cells” value is listed as “significantly increased”. In addition, in [10], the “cell viability over time” value is on record as “did not affect cell viability”. Besides, the “number of cleaved caspase 3 positive cells in tumor samples” value in the data set with Trp53KO thymic lymphoma [11] is listed as “significantly higher”.

Turning to `CCCCCCCCCCCCC/C=C/[C@@H](O)[C@@H](N)CO` [Sph, sphingosine], in the data set on Jurkat cells, the “Sph-induced cell death after knockdown of Bak” value was “significantly protected”. In addition, in the data set on Molt4E6 cells [2], the caspase activation result is reported as “activation of caspases”. In addition, the cell death result in the data set with Molt4E6 cells [1] is “caused cell death”.

ZVAD: the “protection from PF543-induced cell death” value in data set [5] (pan-caspase inhibitor with PF543, Trp53KO thymic lymphoma cells) is “partially protected”. Moreover, the “inhibition of Sph-induced cell death” value in the data set on Molt4E6 cells [1] (ZVAD 40 μM pre-treatment 1 h, then 3 μM D-erythro-Sph, 24 h) is reported as “significantly inhibited”.
